Test results: ChEMBL document CHEMBL3085707, “Solution-phase microwave assisted parallel synthesis of N,N'-disubstituted thioureas derived from benzoic acid: biological evaluation and molecular docking studies” (Eur J Med Chem, 2013)
Activity calls are given as the source filed them. The rule behind the calls is not given here.

What was measured:
[1] = tested on: Radical scavenging activity; assay: Antioxidant activity assessed as DPPH free radical scavenging activity after 30 mins; assay type: functional
Aspergillus niger = assay: Antifungal activity against Aspergillus niger after 24 to 48 hrs by agar well diffusion method; assay type: functional
Method in brief: (§1)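 Agar well diffusion: 20 mL inoculum added to molten potato dextrose agar and pour-plated, with 6 mm wells cut by cork borer after setting. Inhibition zone measured in mm and scored from + (<1 mm) to ++++ (>6 mm). 2% DMSO in screen medium was the negative control; fluconazole and terbinafine were separate positive controls.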

Urease = Urease (Canavalia ensiformis, UniProt P07374); assay: Inhibition of jack bean urease assessed as ammonia production after 30 mins by indophenol method
Method in brief: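 Indophenol (Weatherburn) ammonia read-out. Enzyme (5 U/mL) and test compound in buffer of 100 mM urea, 1 mM EDTA, 10 mM K2HPO4 and 10 mM […] at pH 8.2, incubated 30 min at 37 °C. Phenol and alkali reagents (NaOH, 0.1% active chloride NaOCl) then added; absorbance read by microplate reader. Run in triplicate; thiourea and acetohydroxamic acid as reference inhibitors.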

Saccharomyces cerevisiae = assay: Antifungal activity against Saccharomyces cerevisiae after 24 to 48 hrs by agar well diffusion method; assay type: functional; method in brief: as §1
Candida tropicalis = assay: Antifungal activity against Candida tropicalis after 24 to 48 hrs by agar well diffusion method; assay type: functional; method in brief: as §1
Aspergillus flavus = assay: Antifungal activity against Aspergillus flavus after 24 to 48 hrs by agar well diffusion method; assay type: functional; method in brief: as §1
[2] = tested on: Radical scavenging activity; assay: Antioxidant activity assessed as DPPH free radical scavenging activity at 1 mM after 30 mins; assay type: functional
[3] = target: Urease (Canavalia ensiformis) (UniProt P07374); assay: Competitive inhibition of jack bean urease by Lineweaver-Burk plot analysis
Method in brief: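 Urease kinetics by the Weatherburn method: buffer of 100 mM urea, 1 mM EDTA, 10 mM K2HPO4 and 10 mM […] at pH 8.2, with enzyme at 5 U/mL and inhibitor, incubated 30 min at 37 °C. Inhibitor was used at 0, 0.05 and 0.5 mM. Vmax and Km were taken from Lineweaver-Burk plots.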

Chain of Urease (P07374 whole entry): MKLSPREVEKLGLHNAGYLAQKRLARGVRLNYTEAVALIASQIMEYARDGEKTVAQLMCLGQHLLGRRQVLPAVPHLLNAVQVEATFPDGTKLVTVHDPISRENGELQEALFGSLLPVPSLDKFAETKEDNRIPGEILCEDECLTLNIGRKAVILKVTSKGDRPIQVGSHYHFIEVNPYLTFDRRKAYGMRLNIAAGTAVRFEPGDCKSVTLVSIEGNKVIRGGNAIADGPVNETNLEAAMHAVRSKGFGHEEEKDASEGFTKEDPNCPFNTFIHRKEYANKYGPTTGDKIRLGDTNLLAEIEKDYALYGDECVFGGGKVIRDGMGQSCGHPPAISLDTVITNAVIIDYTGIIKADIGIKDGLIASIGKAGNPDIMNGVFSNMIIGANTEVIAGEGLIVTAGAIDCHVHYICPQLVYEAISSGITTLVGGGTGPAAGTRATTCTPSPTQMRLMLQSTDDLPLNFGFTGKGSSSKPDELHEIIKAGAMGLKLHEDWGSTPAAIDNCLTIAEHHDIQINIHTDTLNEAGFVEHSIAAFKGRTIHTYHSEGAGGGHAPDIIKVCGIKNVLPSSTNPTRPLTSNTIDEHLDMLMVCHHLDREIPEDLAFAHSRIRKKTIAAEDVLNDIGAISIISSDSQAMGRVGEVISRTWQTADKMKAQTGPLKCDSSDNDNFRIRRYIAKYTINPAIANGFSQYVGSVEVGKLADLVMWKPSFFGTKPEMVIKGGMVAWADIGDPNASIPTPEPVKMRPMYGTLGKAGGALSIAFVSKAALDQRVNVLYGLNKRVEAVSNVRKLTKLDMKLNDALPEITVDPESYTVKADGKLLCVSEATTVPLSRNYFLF
Chain of Urease (Canavalia ensiformis) (P07374 whole entry, looked up): as the sequence (P07374 whole entry) above

| SMILES | IC50 [1] [µM] | inhibition zone (IZ) (Aspergillus niger) | IC50 (Urease) [µM] | inhibition zone (IZ) (Saccharomyces cerevisiae) | inhibition zone (IZ) (Candida tropicalis) | inhibition zone (IZ) (Aspergillus flavus) | inhibition [2] [%] | inhibition [3] |
| --- | --- | --- | --- | --- | --- | --- | --- | --- |
| COc1ccc(O)c(C(C)(C)C)c1.COc1ccc(O)cc1C(C)(C)C [BUTYLATED HYDROXYANISOLE] | 28.2 |  |  |  |  |  |  |  |
| O=C(NC(=S)Nc1ccccc1Cl)c1ccccc1 |  | <1 mm | 41.2 | <1 mm | <1 mm | <1 mm | 26 |  |
| Cc1cccc(NC(=S)NC(=O)c2ccccc2)c1C |  | <1 mm | 3.17 | <1 mm | <1 mm | <1 mm | 27 |  |
| OC(Cn1cncn1)(Cn1cncn1)c1ccc(F)cc1F [FLUCONAZOLE] |  | 3 mm |  | 3 mm | 3 mm | 3 mm |  |  |
| CCCCc1ccc(NC(=S)NC(=O)c2ccccc2)cc1 | 676 | <1 mm | 47.2 | <1 mm | <1 mm | <1 mm |  |  |
| NC(N)=S [THIOUREA] |  |  | 22.3 |  |  |  |  |  |
| O=C(NC(=S)NCc1ccccc1)c1ccccc1 |  | inactive | 27.4 | inactive | inactive | inactive | 22 |  |
| Cc1cc(C)c(NC(=S)NC(=O)c2ccccc2)c(C)c1 |  | <1 mm | 8.11 | <1 mm | 1 mm | 1 mm | 24 |  |
| O=C(NC(=S)NCc1ccccc1Cl)c1ccccc1 |  | <1 mm | 35.3 | <1 mm | <1 mm | <1 mm | 36 |  |
| O=C(NC(=S)NC1CCCCC1)c1ccccc1 |  | <1 mm | 53.2 | <1 mm | <1 mm | <1 mm | 28 |  |
| O=C(NC(=S)Nc1ccc(C(F)(F)F)cc1)c1ccccc1 | 114 | 3 mm | 12.2 | 3 mm | 3 mm | 3 mm |  |  |
| O=C(NC(=S)Nc1ccc(F)cc1)c1ccccc1 |  | 3 mm | 41.2 | 3 mm | 3 mm | 3 mm | 31 |  |
| O=C(NC(=S)Nc1ccccc1C(F)(F)F)c1ccccc1 |  | 1 mm | 38.2 | 1 mm | 3 mm | 3 mm | 38 |  |
| O=C(NC(=S)Nc1cc(Cl)cc(Cl)c1)c1ccccc1 | 27 | <1 mm | 18.4 | <1 mm | <1 mm | <1 mm |  |  |
| O=C(NC(=S)Nc1cccc(C(F)(F)F)c1)c1ccccc1 |  | 3 mm | 39.6 | 3 mm | 1 mm | 1 mm | 34 |  |
| O=C(NC(=S)Nc1ccc(Cl)cc1)c1ccccc1 | 265 | 1 mm | 35.3 | 1 mm | 1 mm | 1 mm |  |  |

| SMILES | IC50 [1] [µM] | inhibition zone (IZ) (Aspergillus niger) | IC50 (Urease) [µM] | inhibition zone (IZ) (Saccharomyces cerevisiae) | inhibition zone (IZ) (Candida tropicalis) | inhibition zone (IZ) (Aspergillus flavus) | inhibition [2] [%] | inhibition [3] |
| --- | --- | --- | --- | --- | --- | --- | --- | --- |
| O=C(NC(=S)Nc1ccc(Cl)cc1Cl)c1ccccc1 | 240 | 3 mm | 13.2 | 3 mm | 1 mm | 1 mm |  |  |
| O=C(NC(=S)Nc1c(Cl)c(Cl)cc(Cl)c1Cl)c1ccccc1 |  | 3 mm | 74.9 | 3 mm | 3 mm | 3 mm | 31 |  |
| O=C(NC(=S)Nc1ccccc1)c1ccccc1 [N-(PHENYLCARBAMOTHIOYL)BENZAMIDE] | 769 | inactive | 14.1 | inactive | inactive | inactive |  |  |
| O=C(NC(=S)Nc1c(Cl)cccc1Cl)c1ccccc1 |  | 1 mm | 4.27 | 1 mm | 1 mm | 1 mm | 29 |  |
| O=C(NC(=S)Nc1ccc(Cl)c(Cl)c1)c1ccccc1 | 70 | <1 mm | 5.51 | <1 mm | <1 mm | <1 mm |  |  |
| O=C(NC(=S)Nc1c(Cl)cc(Cl)cc1Cl)c1ccccc1 |  | 3 mm | 1.67 | 3 mm | 3 mm | 3 mm | 19 | Active |
| O=C(NC(=S)Nc1cccc(Cl)c1Cl)c1ccccc1 | 29.5 | <1 mm | 32.2 | <1 mm | <1 mm | <1 mm |  |  |
| Cc1ccc(NC(=S)NC(=O)c2ccccc2)cc1 | 23.3 | 1 mm | 6.23 | 1 mm | 1 mm | 1 mm |  |  |
| CN(C/C=C/C#CC(C)(C)C)Cc1cccc2ccccc12 [TERBINAFINE] |  | 3 mm |  | 3 mm | 3 mm | 3 mm |  |  |
| O=C(NC(=S)Nc1cccc(F)c1)c1ccccc1 |  | 1 mm | 3.52 | 1 mm | <1 mm | <1 mm | 38 |  |
| O=C(NC(=S)Nc1cc(Cl)ccc1Cl)c1ccccc1 | 30.7 | <1 mm | 4.54 | <1 mm | <1 mm | <1 mm |  |  |
| O=C(NC(=S)Nc1ncccn1)c1ccccc1 | 276 | <1 mm | 8.21 | <1 mm | inactive | inactive |  |  |
| O=C(NC(=S)Nc1cccc(Cl)c1)c1ccccc1 |  | <1 mm | 27.3 | <1 mm | <1 mm | <1 mm | 21 |  |
| COc1cccc(NC(=S)NC(=O)c2ccccc2)c1 | 805 | 3 mm | 12.8 | 3 mm | 3 mm | 3 mm |  |  |
| CCCOC(=O)c1cc(O)c(O)c(O)c1 [PROPYL GALLATE] | 40.8 |  |  |  |  |  |  |  |
